3 compounds from ChEMBL document CHEMBL3352809, “Discovery of a Negative Allosteric Modulator of GABAB Receptors” (ACS Med Chem Lett, 2014) can be followed below.

SMILES strings stand for the structures. The source made the active and inactive calls. The calls are words filed in the database; no cut-off is given here.

The target in one test is GABA-B receptor (Homo sapiens, UniProt O75899+Q9UBS5). The experiment in a line: (§1) Negative allosteric modulation of recombinant HA-tagged GB1 subunit/Flag-tagged GB2 subunit receptor (unknown origin) expressed in HEK293 cells co-expressing Gqi9 G-protein assessed as inhibition of GABA-induced IP production by liquid scintillation counting. The class given is cell-based. Summed up:
(§2)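 IP3 formation in HEK293 cells overexpressing GABA_B receptors (GB1 + GB2) and Gq_i9 chimeric proteins. Compounds were tested at 100 μM against GABA 1 μM, with GABA dose-response curves run with or without compound. Inhibition curves were run with compound titrated in the presence of 1 μM GABA to derive IC50. Data are mean SEM of three independent experiments.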

Test [1] has as its target T1, GABA-B receptor (Homo sapiens) (UniProt Q9UBS5+O75899). The test is described as §1. The test is classed as cell-based. Summed up: as §2
A further test has as its system HEK293. Nature of the test: Effect on ERK1/2 protein expression in HEK293 cells at 100 uM by immunoblotting. The test is classed as functional, cell-based. The note with it: Homo sapiens. In a few lines:
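ERK1/2 phosphorylation in HEK293 cells overexpressing GABA_B receptors (GB1 + GB2), stimulated with baclofen (100 μM) or CGP7930 (100 μM), with or without test compound at 100 μM. Data are mean SEM of three independent experiments. Significance was taken versus agonist alone.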

Test [2] addresses Metabotropic glutamate receptor 2 (Homo sapiens) (UniProt Q14416). Nature of the test: Negative allosteric modulation of mGluR2 (unknown origin) expressed in HEK293 cells co-expressing Gqi9 G-protein assessed as inhibition of glutamate-induced Ca2+ release at 50 uM by fluorescence assay. The class given is functional, cell-based. Summed up:
(§3)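 Test compound was at 50 μM. Agonists were GABA 100 μM for GABA_B and glutamate 10 μM for mGluR1, 2 and 5. Response was compared with agonist alone. Data are mean SEM of three independent experiments.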

Test [3] concerns the target Metabotropic glutamate receptor 5 (Homo sapiens) (UniProt P41594). Nature of the test: Negative allosteric modulation of mGluR5 (unknown origin) expressed in HEK293 cells assessed as inhibition of glutamate-induced Ca2+ release at 50 uM by fluorescence assay. The test is classed as functional, cell-based. Summed up:
as §3

Test [4] concerns the target T1, GABA-B receptor (Homo sapiens). Nature of the test: Negative allosteric modulation of recombinant HA-tagged GB1 subunit/Flag-tagged GB2 subunit receptor (unknown origin) expressed in HEK293 cells co-expressing Gqi9 G-protein assessed as inhibition of GABA-induced Ca2+ release at 50 uM by fluorescence assay. The test is classed as functional, cell-based. Summed up: as §3

Test [5] has the same target. Nature of the test: Displacement of [3H]CGP54626 from recombinant HA-tagged GB1 subunit/Flag-tagged GB2 subunit receptor (unknown origin) expressed in CHO cells up to 100 uM by scintillation proximity assay. The class given is cell-based. (In general: In a radioligand displacement assay an active substance lowers the binding of a labelled ligand.)
Test [6] addresses Metabotropic glutamate receptor 1 (Homo sapiens) (UniProt Q13255). Nature of the test: Negative allosteric modulation of mGluR1 (unknown origin) expressed in HEK293 cells assessed as inhibition of glutamate-induced Ca2+ release at 50 uM by fluorescence assay. The test is classed as functional, cell-based. In a few lines: as §3

Sequence of GABA-B receptor (Q9UBS5 whole entry): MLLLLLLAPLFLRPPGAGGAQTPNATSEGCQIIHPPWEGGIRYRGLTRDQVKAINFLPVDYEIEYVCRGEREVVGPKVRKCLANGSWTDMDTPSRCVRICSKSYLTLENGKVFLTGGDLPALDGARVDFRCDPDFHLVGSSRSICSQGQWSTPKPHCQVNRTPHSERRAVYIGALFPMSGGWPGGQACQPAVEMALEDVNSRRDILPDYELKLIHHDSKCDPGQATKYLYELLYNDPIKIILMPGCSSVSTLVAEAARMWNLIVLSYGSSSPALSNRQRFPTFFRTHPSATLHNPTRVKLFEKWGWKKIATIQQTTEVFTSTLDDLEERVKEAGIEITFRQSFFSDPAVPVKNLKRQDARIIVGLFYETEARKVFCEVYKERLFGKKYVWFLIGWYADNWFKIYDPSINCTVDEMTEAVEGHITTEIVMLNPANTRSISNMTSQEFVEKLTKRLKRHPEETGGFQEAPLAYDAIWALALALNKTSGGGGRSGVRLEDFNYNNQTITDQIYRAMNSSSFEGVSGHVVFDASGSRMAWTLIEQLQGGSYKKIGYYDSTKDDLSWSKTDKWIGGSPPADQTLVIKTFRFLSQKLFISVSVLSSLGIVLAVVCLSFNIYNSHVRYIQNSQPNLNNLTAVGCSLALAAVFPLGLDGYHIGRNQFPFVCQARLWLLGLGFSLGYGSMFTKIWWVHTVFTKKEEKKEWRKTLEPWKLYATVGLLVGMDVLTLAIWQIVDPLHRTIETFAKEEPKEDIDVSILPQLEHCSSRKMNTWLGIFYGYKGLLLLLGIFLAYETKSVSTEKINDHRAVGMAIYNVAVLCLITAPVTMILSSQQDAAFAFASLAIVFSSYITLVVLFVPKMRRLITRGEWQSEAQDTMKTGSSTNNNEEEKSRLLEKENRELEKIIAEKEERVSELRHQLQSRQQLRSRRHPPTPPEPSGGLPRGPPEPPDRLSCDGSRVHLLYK
Sequence of GABA-B receptor (O75899 whole entry): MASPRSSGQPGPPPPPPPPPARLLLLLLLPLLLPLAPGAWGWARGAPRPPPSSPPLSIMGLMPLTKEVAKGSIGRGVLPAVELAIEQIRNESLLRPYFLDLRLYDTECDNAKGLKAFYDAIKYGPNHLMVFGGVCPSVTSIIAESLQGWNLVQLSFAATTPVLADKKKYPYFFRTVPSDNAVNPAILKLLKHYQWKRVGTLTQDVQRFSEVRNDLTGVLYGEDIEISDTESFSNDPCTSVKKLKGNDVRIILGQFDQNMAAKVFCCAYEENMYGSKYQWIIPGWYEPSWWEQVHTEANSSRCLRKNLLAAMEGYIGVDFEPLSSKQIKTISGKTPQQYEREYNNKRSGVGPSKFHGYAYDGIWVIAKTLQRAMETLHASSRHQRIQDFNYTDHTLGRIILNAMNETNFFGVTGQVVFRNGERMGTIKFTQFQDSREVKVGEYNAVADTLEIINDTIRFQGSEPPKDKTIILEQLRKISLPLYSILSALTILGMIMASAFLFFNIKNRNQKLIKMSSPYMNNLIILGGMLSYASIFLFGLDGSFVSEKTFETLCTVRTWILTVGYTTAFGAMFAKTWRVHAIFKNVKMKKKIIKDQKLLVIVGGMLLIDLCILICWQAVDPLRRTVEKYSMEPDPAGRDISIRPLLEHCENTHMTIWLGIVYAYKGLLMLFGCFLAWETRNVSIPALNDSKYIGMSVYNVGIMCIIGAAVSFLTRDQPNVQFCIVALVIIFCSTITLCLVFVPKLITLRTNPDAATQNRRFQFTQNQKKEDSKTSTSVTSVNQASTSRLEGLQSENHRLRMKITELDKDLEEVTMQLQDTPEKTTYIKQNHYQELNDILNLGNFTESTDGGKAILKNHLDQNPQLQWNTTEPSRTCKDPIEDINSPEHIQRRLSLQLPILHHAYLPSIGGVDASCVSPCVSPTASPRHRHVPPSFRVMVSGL
Sequence of Metabotropic glutamate receptor 1 (Homo sapiens) (Q13255 19-1194 limits assumed): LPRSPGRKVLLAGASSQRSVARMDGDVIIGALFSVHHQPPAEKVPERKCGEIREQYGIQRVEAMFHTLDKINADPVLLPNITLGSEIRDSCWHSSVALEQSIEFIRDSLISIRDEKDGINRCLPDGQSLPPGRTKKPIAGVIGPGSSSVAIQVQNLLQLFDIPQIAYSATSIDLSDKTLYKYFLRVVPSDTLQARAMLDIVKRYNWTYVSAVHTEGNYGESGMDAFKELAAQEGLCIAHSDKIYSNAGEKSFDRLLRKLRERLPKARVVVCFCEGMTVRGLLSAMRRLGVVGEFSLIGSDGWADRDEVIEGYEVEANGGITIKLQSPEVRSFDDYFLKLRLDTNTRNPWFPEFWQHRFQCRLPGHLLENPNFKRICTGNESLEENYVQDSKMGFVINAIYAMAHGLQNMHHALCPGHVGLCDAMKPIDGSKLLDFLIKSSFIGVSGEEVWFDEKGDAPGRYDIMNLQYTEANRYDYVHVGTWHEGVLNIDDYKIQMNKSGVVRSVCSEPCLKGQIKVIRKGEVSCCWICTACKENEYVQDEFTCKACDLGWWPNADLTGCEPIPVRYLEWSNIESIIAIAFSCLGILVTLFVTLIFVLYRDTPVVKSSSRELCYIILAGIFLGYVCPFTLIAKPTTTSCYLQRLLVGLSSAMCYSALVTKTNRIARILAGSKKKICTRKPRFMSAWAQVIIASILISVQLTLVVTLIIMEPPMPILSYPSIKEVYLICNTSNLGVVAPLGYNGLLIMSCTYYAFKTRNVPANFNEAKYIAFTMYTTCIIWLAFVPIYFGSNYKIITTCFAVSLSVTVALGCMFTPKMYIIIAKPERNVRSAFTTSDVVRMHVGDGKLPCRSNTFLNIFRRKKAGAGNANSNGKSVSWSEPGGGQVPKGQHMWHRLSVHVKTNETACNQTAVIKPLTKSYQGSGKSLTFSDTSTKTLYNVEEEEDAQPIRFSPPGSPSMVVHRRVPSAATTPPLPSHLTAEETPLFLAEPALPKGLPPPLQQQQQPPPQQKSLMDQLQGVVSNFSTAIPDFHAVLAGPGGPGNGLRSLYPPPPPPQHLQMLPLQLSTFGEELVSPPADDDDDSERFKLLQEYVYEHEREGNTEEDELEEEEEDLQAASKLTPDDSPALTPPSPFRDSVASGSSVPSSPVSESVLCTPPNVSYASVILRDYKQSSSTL
Sequence of Metabotropic glutamate receptor 5 (Homo sapiens) (P41594 21-1212 limits assumed): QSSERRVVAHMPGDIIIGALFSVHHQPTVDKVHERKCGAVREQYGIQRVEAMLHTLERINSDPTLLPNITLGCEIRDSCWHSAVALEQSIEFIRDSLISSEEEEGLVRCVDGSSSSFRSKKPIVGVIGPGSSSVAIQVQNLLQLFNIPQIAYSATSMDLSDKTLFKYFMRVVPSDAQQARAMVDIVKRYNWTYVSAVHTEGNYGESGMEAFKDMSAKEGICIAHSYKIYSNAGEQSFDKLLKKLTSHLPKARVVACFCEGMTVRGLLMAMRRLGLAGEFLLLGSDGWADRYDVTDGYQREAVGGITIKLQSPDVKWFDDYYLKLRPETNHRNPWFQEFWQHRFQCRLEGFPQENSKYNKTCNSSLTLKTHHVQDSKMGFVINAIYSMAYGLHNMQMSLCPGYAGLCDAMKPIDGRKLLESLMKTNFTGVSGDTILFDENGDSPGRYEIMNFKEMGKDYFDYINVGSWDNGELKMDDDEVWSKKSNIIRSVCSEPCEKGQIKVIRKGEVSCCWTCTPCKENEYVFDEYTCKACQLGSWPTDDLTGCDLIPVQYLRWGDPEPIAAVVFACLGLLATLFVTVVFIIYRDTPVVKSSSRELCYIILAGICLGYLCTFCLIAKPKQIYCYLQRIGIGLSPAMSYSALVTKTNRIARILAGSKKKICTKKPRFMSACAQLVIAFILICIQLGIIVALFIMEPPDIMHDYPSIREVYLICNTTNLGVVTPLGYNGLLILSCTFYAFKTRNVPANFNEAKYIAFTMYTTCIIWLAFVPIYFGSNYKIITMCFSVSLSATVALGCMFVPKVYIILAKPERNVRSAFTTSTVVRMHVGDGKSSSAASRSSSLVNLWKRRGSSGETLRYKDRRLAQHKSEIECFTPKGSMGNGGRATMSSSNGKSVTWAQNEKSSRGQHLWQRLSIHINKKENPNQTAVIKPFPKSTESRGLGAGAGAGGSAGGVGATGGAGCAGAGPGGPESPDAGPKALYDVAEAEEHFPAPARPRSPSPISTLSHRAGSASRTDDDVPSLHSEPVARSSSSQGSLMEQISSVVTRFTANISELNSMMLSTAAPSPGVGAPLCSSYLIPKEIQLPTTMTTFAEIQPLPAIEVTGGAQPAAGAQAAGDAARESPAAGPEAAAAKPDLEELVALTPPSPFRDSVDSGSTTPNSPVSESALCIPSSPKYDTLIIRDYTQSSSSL
Sequence of Metabotropic glutamate receptor 2 (Homo sapiens) (Q14416 19-872 limits assumed): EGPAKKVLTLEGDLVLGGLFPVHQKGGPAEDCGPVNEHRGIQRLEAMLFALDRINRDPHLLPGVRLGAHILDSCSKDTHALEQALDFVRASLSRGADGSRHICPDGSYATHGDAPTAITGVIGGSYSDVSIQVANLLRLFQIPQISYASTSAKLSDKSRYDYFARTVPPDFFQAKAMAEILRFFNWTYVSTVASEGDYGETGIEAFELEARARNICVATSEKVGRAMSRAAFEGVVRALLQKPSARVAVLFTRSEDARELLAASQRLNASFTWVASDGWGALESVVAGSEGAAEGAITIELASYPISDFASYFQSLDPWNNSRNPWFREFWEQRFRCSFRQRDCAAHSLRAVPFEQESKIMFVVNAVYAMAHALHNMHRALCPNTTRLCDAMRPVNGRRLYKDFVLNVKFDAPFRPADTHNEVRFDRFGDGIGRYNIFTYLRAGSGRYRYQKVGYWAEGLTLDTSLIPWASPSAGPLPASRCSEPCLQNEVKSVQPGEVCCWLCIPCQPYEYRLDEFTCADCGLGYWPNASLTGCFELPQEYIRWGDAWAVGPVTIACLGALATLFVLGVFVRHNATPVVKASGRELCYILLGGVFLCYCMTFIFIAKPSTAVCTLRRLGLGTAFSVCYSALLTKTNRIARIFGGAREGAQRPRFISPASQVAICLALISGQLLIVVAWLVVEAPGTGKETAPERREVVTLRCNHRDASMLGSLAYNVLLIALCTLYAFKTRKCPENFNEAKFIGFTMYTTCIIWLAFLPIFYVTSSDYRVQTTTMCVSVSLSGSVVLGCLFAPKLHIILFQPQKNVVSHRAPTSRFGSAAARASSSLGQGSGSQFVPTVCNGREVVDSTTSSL

In general, IC50 refers to the concentration that gives 50% inhibition. For `CC(C)(C)c1cc(/C=C/C=O)cc(C(C)(C)C)c1O`, the IC50 on GABA-B receptor came out at 21.3 µM. The inhibition entry in test [1] was “Dose-dependent effect”.

`COC(O)CC(O)c1cc(C(C)(C)C)c(O)c(C(C)(C)C)c1` (stereo not given): the inhibition result in the test with HEK293 was “inactive”.

Consider `CC(C)(C)c1cc(/C=C/C(=O)C(=O)O)cc(C(C)(C)C)c1O`, for which, on GABA-B receptor, the IC50 was 37.9 µM. Also, the inhibition result in test [1] is “Dose-dependent effect”. The inhibition result in test [2], in test [3], in test [5] and in test [6] was “inactive” each time. For the same compound, in test [4], the inhibition result is “Active”.
